Legend:
[1] = Cytotoxicity against human HepG2 2.2.15 cell line assessed as cell viability measured after 72 hrs by MTT assay; format: cell-based; settings: HepG2 2.2.15 cells
Procedure, shortened: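 HepG2 2.2.15 cells were precultured for 24 h, then incubated with compound for 72 h. Viability was read as MTT absorbance at 490 nm relative to untreated cells on the same plate. CC50 is the concentration causing 50% cell death.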

Hepatitis B virus [2] = assay: Antiviral activity against HBV infected in human HepG2 2.2.15 cells assessed as decrease in extracellular viral DNA level at 0.8 uM measured after incubation of 6 days by RT-PCR analysis; format: functional; settings: HepG2 2.2.15, 144 h, time 6 day
Procedure, shortened: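 HepG2 2.2.15 cells, which stably carry the HBV genome, were grown in DMEM with 10% FBS, penicillin/streptomycin and 0.38 mg/mL G418. They were seeded at 2×10^5/well and allowed to recover for 24 h. Cells were then exposed to 0.8 µM compound for 6 days, with medium changed every 2 days. HBV DNA was quantified by real-time PCR and expressed as % inhibition versus control.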

[3] = Selectivity index, ratio of CC50 for human HepG2 2.2.15 to IC50 of antiviral activity against HBV infected in human HepG2 2.2.15 cells assessed as decrease in extracellular viral DNA level measured after incubation of 6 days by RT-PCR analysis; format: toxicity, cell-based; settings: time 6 day, read-out: Selectivity Index
Procedure, shortened: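 SI was calculated as the CC50 in HepG2 2.2.15 cells (72 h MTT) divided by the IC50 for HBV DNA inhibition. That IC50 came from HepG2 2.2.15 cells treated for 6 days with medium changed every 2 days, with HBV DNA quantified by real-time PCR.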

Hepatitis B virus [4] = assay: Antiviral activity against HBV infected in human HepG2 2.2.15 cells assessed as decrease in extracellular viral DNA level measured after incubation of 6 days by RT-PCR analysis; format: functional, organism-based; settings: HepG2 2.2.15, 144 h
Procedure, shortened: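 Cells were HepG2 2.2.15 (stable HBV genome), seeded at 2×10^5/well and recovered for 24 h. Dose-dependent exposure to compound lasted 6 days, with medium replaced every 2 days. HBV DNA was measured by real-time PCR. IC50 is the concentration giving 50% inhibition of HBV DNA replication, reported as mean ± SD of triplicate experiments.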

Hepatitis B virus [5] = assay: Antiviral activity against wild type HBV infected in human […] cells assessed as inhibition of viral DNA replication at 10 uM measured after incubation of 72 hrs by RT-PCR analysis relative to control; format: functional, HepG2 2.2.15
Procedure, shortened: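 Parental HepG2 cells were plated at 2×10^5/well. After 24 h they were transiently transfected for 24 h with a full-length wild-type HBV genome plasmid, then washed with PBS. Cells were then treated for 72 h in fresh medium: entecavir 10 µM, lamivudine 100 µM. Intracellular HBV DNA replicative intermediates were quantified by real-time PCR.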

Hepatitis B virus [6] = assay: (§1) Antiviral activity against lamivudine/entecavir-resistant HBV rtL180M/rtM204V/rtT184L mutant infected in human HepG2 2.2.15 cells assessed as inhibition of viral DNA replication at 10 uM measured after incubation of 72 hrs by RT-PCR analysis relative to control; format: functional
Procedure, shortened: (§2)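 HepG2 cells (2 × 10^5/well) plated 24 h, then transiently transfected for 24 h with plasmid carrying full-genome HBV with rtL180M + rtM204V + rtT184L (wild-type genome in parallel). Washed with PBS, then given fresh medium with compound for 72 h. Intracellular HBV DNA replicative intermediates extracted and quantified by real-time PCR against the wild-type group.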

[7] = as §1, with “Selectivity index, ratio of CC50 for human HepG2 2.2.15 to IC50 of Antiviral” for “Antiviral”, “replication” for “replication at 10 uM”; format: toxicity, cell-based; settings: read-out: Selectivity Index
Procedure, shortened: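 SI is CC50 divided by IC50. CC50 comes from MTT on HepG2 2.2.15 cells, 72 h exposure, absorbance at 490 nm relative to untreated cells. IC50 comes from HepG2 cells transiently transfected with rtL180M + rtM204V + rtT184L HBV plasmid and treated 72 h, with DNA replicative intermediates measured by real-time PCR, triplicate experiments.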

Hepatitis B virus [8] = assay: Antiviral activity against lamivudine/entecavir-resistant HBV rtL180M/rtM204V/rtT184L mutant infected in human HepG2 2.2.15 cells assessed as inhibition of viral DNA replication at 0.8 uM measured after incubation of 72 hrs by RT-PCR analysis relative to control; format: functional; procedure, shortened: as §2
Hepatitis B virus [9] = assay: Antiviral activity against lamivudine/entecavir-resistant HBV rtL180M/rtM204V/rtT184L mutant infected in human HepG2 2.2.15 cells assessed as inhibition of viral DNA replication measured after incubation of 72 hrs by RT-PCR analysis; format: functional, organism-based
Procedure, shortened: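 HepG2 cells transiently transfected for 24 h with full-genome HBV plasmid carrying rtL180M + rtM204V + rtT184L, washed, then treated over a dose range for 72 h. HBV DNA replicative intermediates quantified by real-time PCR. IC50 is the concentration giving 50% inhibition of HBV DNA replication, as mean ± SD of triplicate experiments.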

| SMILES | CC50 at 72 h [1] [µM] | inhibition at 0.8 µM (Hepatitis B virus [2]) [%] | other results |
| --- | --- | --- | --- |
| O=C(N[C@H](CO)Cc1ccccc1)/C(NC(=O)c1cccc(Br)c1)=C(/Br)c1ccccc1 | > 100 | 2.48 | – |
| COc1ccc(C(=O)N/C(C(=O)N[C@H](CO)Cc2ccccc2)=C(\Br)c2ccccc2)cc1 | > 100 | 6.25 | – |
| O=C(N[C@H](CO)Cc1ccccc1)/C(NC(=O)c1ccccc1)=C(/Br)c1cccc(O)c1 | 99.5 | 29.6 | – |
| O=C(N[C@H](CO)Cc1ccccc1)/C(NC(=O)c1ccccc1)=C(/Br)c1cccc(C(F)(F)F)c1 | > 100 | 23.1 | – |
| CN(C)CCOc1cccc(/C(Br)=C(/NC(=O)c2ccccc2)C(=O)N[C@H](CO)Cc2ccccc2)c1 | 94.7 | 58.4 | – |
| O=C(N[C@H](CO)Cc1ccccc1)/C(NC(=O)c1ccc(F)c(F)c1)=C(/Br)c1ccccc1 | > 100 | 73.7 | selectivity ratio at 144 h [3]: > 208; IC50 (Hepatitis B virus [4]): 0.48 µM |
| O=C(N[C@H](CO)Cc1ccccc1)/C(NC(=O)c1ccccc1Cl)=C(/Br)c1ccccc1 | > 100 | 13.9 | – |
| O=C(N[C@H](CO)Cc1ccccc1)/C(NC(=O)c1ccccc1)=C(/Br)c1cccc(Cl)c1 | > 100 | 48.2 | – |
| O=C(N[C@H](CO)Cc1ccccc1)/C(NC(=O)c1cccc(Cl)c1)=C(/Br)c1ccccc1 | > 100 | 5.36 | – |
| COc1cccc(C(=O)N/C(C(=O)N[C@H](CO)Cc2ccccc2)=C(\Br)c2ccccc2)c1 | > 100 | 4.89 | – |
| O=C(N[C@H](CO)Cc1ccccc1)/C(NC(=O)c1ccccc1Br)=C(/Br)c1ccccc1 | > 100 | 17.2 | – |
| COc1cccc(/C(Br)=C(/NC(=O)c2ccccc2)C(=O)N[C@H](CO)Cc2ccccc2)c1 | > 100 | 48.9 | – |
| Cc1cc(F)ccc1C(=O)N/C(C(=O)N[C@H](CO)Cc1ccccc1)=C(\Br)c1ccccc1 | > 100 | 83.2 | selectivity ratio at 144 h [3]: > 303; IC50 (Hepatitis B virus [4]): 0.33 µM |
| O=C(N[C@H](CO)Cc1ccccc1)/C(NC(=O)c1ccccc1)=C(/Br)c1cccc(Br)c1 | > 100 | 14.4 | – |
| C=C1[C@H](CO)[C@@H](O)C[C@@H]1n1cnc2c(=O)[nH]c(N)nc21 [ENTECAVIR] | – | – | inhibition at 10 µM (Hepatitis B virus [5]): 96.8%; inhibition at 10 µM (Hepatitis B virus [6]): 20.7% |
| COc1ccccc1C(=O)N/C(C(=O)N[C@H](CO)Cc1ccccc1)=C(\Br)c1ccccc1 | > 100 | 11.9 | – |
| O=C(N[C@H](CO)Cc1ccccc1)/C(NC(=O)c1ccc(F)cc1)=C(/Br)c1ccccc1 | > 100 | 74.9 | selectivity ratio at 72 h [7]: > 232; selectivity ratio at 144 h [3]: > 263; inhibition at 0.8 µM (Hepatitis B virus [8]): 72.9%; inhibition (Hepatitis B virus [9]): Dose-dependent effect; IC50 (Hepatitis B virus [9]; HepG2 2.2.15, 72 h): 0.43 µM; IC50 (Hepatitis B virus [4]): 0.38 µM |
